Reference: ChEMBL document CHEMBL1135184, “2,4-Disubstituted pyrroles: synthesis, traceless linking and pharmacological investigations leading to the dopamine D4 receptor partial agonist FAUC 356” (Bioorg Med Chem Lett, 2002)
pEC50, pKi: −log10 of the molar value.

Key:
D(1A) dopamine receptor = D(1A) dopamine receptor (Bos taurus, UniProt Q95136); assay: Ability to displace [3H]SCH-23,390 radioligand from bovine Dopamine receptor D1
D(3) dopamine receptor = D(3) dopamine receptor (Homo sapiens, UniProt P35462); assay: Ability to displace [3H]spiperone radioligand from cloned human Dopamine receptor D3 in CHO cells; type: cell-based
How it was run: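 Human D3 receptor stably expressed in CHO cells, membranes labelled with [3H]spiperone in a competition format.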

D(4) dopamine receptor [1] = molecular target: T1, D(4) dopamine receptor (Homo sapiens, UniProt P21917); assay: Ability to displace [3H]spiperone radioligand from cloned human Dopamine receptor D4 in CHO cells; type: cell-based
T1 sequence (P21917 whole entry): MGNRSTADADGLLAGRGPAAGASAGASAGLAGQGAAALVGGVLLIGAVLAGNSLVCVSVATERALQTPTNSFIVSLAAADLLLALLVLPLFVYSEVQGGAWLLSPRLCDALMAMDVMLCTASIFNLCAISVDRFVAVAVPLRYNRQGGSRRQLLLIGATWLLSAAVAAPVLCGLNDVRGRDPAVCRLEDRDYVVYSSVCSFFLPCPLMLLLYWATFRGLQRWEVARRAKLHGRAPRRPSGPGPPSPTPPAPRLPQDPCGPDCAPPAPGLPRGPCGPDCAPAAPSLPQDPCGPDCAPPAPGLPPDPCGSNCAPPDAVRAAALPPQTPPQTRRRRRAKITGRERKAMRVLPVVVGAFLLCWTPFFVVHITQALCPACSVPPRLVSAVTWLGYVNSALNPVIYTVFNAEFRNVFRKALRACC

D(2) dopamine receptor [2] = molecular target: T2, D(2) dopamine receptor (Homo sapiens, UniProt P14416); assay: Ability to displace [3H]spiperone radioligand from cloned human Dopamine receptor D2 in CHO cells; type: cell-based
D(2) dopamine receptor [3] = molecular target: T2, D(2) dopamine receptor; assay: Ability to displace […] radioligand from cloned human Dopamine receptor D2 in CHO cells; type: cell-based
D(4) dopamine receptor [4] = molecular target: T1, D(4) dopamine receptor; assay: Effective concentration of compound required against human Dopamine D4.2 receptor; type: functional
[5] = molecular target: 5-hydroxytryptamine receptor 2A (Sus scrofa, UniProt P50129); assay: Ability to displace [3H]-Ketanserin radioligand from porcine 5-hydroxytryptamine 2A receptor
[6] = molecular target: T3, D(4) dopamine receptor (Homo sapiens) (UniProt P21917)
T3 sequence (whole entry): T1 sequence (P21917 whole entry)

T2 sequence (P14416 whole entry): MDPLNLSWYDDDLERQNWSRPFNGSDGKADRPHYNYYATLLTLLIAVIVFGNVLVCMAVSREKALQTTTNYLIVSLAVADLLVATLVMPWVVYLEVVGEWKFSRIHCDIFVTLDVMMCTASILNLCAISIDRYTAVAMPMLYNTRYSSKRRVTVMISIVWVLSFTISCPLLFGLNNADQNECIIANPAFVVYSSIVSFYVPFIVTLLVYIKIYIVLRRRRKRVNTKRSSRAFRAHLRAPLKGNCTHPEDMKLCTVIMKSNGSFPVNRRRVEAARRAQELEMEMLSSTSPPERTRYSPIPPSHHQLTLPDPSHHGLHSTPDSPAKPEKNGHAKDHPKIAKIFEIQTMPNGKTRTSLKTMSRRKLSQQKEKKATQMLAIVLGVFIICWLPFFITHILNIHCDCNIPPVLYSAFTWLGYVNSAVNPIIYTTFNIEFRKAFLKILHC
Sequence of D(3) dopamine receptor (P35462 whole entry): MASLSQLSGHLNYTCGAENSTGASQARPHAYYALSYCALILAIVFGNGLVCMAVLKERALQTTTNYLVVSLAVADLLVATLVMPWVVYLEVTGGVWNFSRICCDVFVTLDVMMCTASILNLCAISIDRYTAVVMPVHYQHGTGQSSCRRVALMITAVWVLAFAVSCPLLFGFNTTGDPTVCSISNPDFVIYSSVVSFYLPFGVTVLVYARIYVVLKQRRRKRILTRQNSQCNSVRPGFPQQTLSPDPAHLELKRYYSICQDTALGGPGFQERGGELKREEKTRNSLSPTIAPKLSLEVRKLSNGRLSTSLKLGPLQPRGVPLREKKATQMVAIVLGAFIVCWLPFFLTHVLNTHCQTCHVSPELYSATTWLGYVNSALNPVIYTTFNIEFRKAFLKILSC
Sequence of 5-hydroxytryptamine receptor 2A (P50129 whole entry): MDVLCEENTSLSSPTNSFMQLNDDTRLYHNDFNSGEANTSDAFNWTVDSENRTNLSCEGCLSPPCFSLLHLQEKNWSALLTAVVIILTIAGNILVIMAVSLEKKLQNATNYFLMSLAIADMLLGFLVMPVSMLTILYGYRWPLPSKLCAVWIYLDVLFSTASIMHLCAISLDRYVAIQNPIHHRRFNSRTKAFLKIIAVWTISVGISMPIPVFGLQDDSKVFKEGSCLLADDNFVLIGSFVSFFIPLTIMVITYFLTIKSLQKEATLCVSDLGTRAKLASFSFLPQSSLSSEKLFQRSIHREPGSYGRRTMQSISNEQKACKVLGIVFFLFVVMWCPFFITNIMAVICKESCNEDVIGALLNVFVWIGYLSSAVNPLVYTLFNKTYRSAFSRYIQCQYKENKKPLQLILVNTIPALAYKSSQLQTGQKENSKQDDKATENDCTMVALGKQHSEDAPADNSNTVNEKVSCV
Sequence of D(1A) dopamine receptor (Q95136 whole entry): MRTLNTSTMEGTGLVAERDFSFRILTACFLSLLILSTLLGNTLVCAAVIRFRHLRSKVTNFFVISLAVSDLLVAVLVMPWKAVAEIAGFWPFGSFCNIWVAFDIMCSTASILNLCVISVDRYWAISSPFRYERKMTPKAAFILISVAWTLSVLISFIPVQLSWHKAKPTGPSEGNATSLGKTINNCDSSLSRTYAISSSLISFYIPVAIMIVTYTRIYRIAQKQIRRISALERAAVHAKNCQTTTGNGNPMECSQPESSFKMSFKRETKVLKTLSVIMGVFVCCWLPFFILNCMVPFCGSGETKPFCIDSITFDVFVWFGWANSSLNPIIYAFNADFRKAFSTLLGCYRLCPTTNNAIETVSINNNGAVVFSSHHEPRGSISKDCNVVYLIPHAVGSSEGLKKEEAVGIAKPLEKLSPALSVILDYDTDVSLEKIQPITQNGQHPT

Structure (SMILES): c1ccc(N2CCN(Cc3ccc[nH]3)CC2)cc1
- pKi (D(1A) dopamine receptor): 5.27
- pKi (D(3) dopamine receptor): 6.24
- pKi (D(4) dopamine receptor [1]): 7.00
- pKi (D(2) dopamine receptor [2]): 5.52
- pKi (D(2) dopamine receptor [3]): 5.51

Structure (SMILES): C(#Cc1c[nH]c(CN2CCN(c3ccccc3)CC2)c1)c1ccccc1
- pKi (D(1A) dopamine receptor): 5.57
- pKi (D(3) dopamine receptor): 6.17
- pKi (D(4) dopamine receptor [1]): 7.08
- pKi (D(2) dopamine receptor [2]): 6.26
- pKi (D(2) dopamine receptor [3]): 6.12

Structure (SMILES): N#Cc1c[nH]c(CN2CCN(c3ccccc3)CC2)c1
- pEC50 (D(4) dopamine receptor [4]): 8.25
- pKi (D(1A) dopamine receptor): 5.34
- pKi (D(3) dopamine receptor): 5.74
- pKi (D(4) dopamine receptor [1]): 7.68
- pKi [5]: 6.21
- pKi (D(2) dopamine receptor [2]): 5.10
- pKi (D(2) dopamine receptor [3]): 5.43

Structure (SMILES): c1ccc(-c2c[nH]c(CN3CCN(c4ccccc4)CC3)c2)cc1
- pEC50 (D(4) dopamine receptor [4]): 8.17
- pKi (D(1A) dopamine receptor): 5.68
- pKi (D(3) dopamine receptor): 6.27
- pKi (D(4) dopamine receptor [1]): 7.92
- pKi [5]: 5.89
- pKi (D(2) dopamine receptor [2]): 6.77
- pKi (D(2) dopamine receptor [3]): 6.64

Structure (SMILES): N#Cc1cc(CN2CCN(c3ccccc3)CC2)c[nH]1
- pKi (D(1A) dopamine receptor): 5.92
- pEC50 [6]: 8.11
- pKi (D(3) dopamine receptor): 6.14
- pKi (D(4) dopamine receptor [1]): 7.74
- pKi [5]: 6.35
- pKi (D(2) dopamine receptor [2]): 5.47
- pKi (D(2) dopamine receptor [3]): 5.62

Structure (SMILES): C#Cc1c[nH]c(CN2CCN(c3ccccc3)CC2)c1
- pEC50 (D(4) dopamine receptor [4]): 8.72
- pKi (D(1A) dopamine receptor): 5.70
- pKi (D(3) dopamine receptor): 6.07
- pKi (D(4) dopamine receptor [1]): 8.23
- pKi [5]: 6.42
- pKi (D(2) dopamine receptor [2]): 6.24
- pKi (D(2) dopamine receptor [3]): 6.11
